Experimental data reported in ChEMBL document CHEMBL1157608, “The discovery of 4-{1-[({2,5-dimethyl-4-[4-(trifluoromethyl)benzyl]-3-thienyl}carbonyl)amino]cyclopropyl}benzoic acid (MK-2894), a potent and selective prostaglandin E2 subtype 4 receptor antagonist” (J Med Chem, 2010).
The source made the active and inactive calls. The calls are words filed in the database; no cut-off is given here.

Experiments:
[1] = Volume of distribution at steady state in C57BL/6 mouse at 20 mg/kg, po and 5 mg/kg, iv; format: ADME, organism-based; conditions: in vivo, read-out: Vdss
Outline: (§1)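 Overnight-fasted animals dosed po in 0.5% methocel or iv in 60% PEG 200; plasma from serial blood samples stored at -10 °C, protein-precipitated with equal volume acetonitrile/0.1% formic acid, analysed by LC/MS/MS with internal standard against spiked blank-plasma standards; Cmax from po data, half-life from iv data.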

[2] = Plasma clearance in Sprague-Dawley rat at 20 mg/kg, po and 5 mg/kg, iv; format: ADME, organism-based; outline: as §1
[3] = molecular target: T1, Prostaglandin E2 receptor EP1 subtype (Rattus norvegicus, UniProt P70597); test: Displacement of [3H]PGE2 from rat EP1 receptor expressed in HEK293-EBNA cells by scintillation counting; format: cell-based
T1 sequence (P70597 whole entry): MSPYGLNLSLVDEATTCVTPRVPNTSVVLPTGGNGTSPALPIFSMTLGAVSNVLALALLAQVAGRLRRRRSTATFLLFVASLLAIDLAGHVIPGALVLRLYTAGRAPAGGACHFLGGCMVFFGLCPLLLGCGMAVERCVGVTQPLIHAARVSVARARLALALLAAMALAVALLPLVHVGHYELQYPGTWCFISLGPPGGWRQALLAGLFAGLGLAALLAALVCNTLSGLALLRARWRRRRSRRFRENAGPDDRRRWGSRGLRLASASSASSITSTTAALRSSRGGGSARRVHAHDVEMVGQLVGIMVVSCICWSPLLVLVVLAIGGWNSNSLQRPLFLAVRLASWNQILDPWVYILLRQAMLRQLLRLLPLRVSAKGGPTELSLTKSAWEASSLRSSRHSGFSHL
Outline: (§2)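 Radioligand binding on membranes from HEK 293(EBNA) clonal lines overexpressing each prostanoid receptor, using the respective 3H-prostaglandin or thromboxane ligand; EP4 binding also run with 10% human serum; Ki as means of at least three experiments (rEP2, rEP3 n = 1).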

[4] = molecular target: T2, Thromboxane A2 receptor (Homo sapiens, UniProt P21731); test: Displacement of [3H]SQ29548 from human TP receptor expressed in HEK293-EBNA cells by scintillation counting; format: cell-based; outline: as §2
T2 sequence (P21731 whole entry): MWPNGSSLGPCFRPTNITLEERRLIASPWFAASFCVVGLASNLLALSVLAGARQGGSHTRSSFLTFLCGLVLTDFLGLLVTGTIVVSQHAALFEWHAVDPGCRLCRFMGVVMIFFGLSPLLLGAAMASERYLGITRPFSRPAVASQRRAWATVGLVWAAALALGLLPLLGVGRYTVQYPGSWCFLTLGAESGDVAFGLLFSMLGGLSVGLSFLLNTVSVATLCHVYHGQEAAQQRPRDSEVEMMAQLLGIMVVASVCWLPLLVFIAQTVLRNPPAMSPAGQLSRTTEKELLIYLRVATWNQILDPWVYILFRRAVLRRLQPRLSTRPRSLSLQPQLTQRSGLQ

[5] = species: Rattus norvegicus; test: Analgesic activity against complete Freund's adjuvant-induced Sprague-Dawley rat inflammatory pain assessed as inhibition of chronic paw swelling; format: functional
Outline: (§3)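 Adjuvant-induced arthritis in rats: CFA injected into primary paw on day 0; oral dosing in 0.5% methocel once daily for 9 days starting day 9; secondary paw swelling measured; plasma levels taken 24 h after final dose; n = 7/group; 1-way ANOVA/Dunnett's vs vehicle.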

[6] = molecular target: T3, Prostaglandin E2 receptor EP1 subtype (Homo sapiens, UniProt P34995); test: Displacement of [3H]PGE2 from human EP1 receptor expressed in HEK293-EBNA cells by scintillation counting; format: cell-based; outline: as §2
T3 sequence (P34995 whole entry): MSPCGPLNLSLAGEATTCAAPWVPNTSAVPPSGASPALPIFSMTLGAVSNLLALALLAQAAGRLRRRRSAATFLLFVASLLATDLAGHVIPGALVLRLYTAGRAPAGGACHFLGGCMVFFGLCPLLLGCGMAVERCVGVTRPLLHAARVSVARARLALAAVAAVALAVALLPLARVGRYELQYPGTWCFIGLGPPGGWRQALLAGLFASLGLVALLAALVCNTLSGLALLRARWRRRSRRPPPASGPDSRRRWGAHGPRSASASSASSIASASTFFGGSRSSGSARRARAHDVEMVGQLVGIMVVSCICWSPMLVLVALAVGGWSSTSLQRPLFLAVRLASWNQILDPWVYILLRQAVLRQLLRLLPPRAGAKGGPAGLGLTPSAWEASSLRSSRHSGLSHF

[7] = Oral bioavailability in cynomolgus monkey at 5 mg/kg; format: ADME, organism-based, Macaca fascicularis; conditions: in vivo; outline: as §1
[8] = Cmax in Sprague-Dawley rat at 20 mg/kg, po; format: ADME, organism-based; design: dose 20 mg/kg, route oral; conditions: in vivo; outline: as §1
[9] = species: Rattus norvegicus; test: Analgesic activity against complete Freund's adjuvant-induced Sprague-Dawley rat inflammatory pain assessed as inhibition of chronic paw swelling at plasma concentration of 4 nM after 24 hrs; format: functional, organism-based; outline: as §3
[10] = Volume of distribution at steady state in Sprague-Dawley rat at 20 mg/kg, po and 5 mg/kg, iv; format: ADME, organism-based; conditions: in vivo, read-out: Vdss; outline: as §1
[11] = Oral bioavailability in C57BL/6 mouse at 20 mg/kg; format: ADME, organism-based; conditions: in vivo; outline: as §1
[12] = Volume of distribution at steady state in Beagle dog at 5 mg/kg, po and 1 mg/kg, iv; format: ADME, organism-based, Canis lupus familiaris; conditions: in vivo, read-out: Vdss; outline: as §1
[13] = molecular target: T4, Prostaglandin E2 receptor EP4 subtype (Homo sapiens, UniProt P35408); test: Antagonist activity at human EP4 receptor expressed in HEK293 cells assessed as inhibition of PGE2-induced cAMP accumulation by scintillation proximity assay in presence of 10% human serum; format: functional, cell-based
T4 sequence (P35408 whole entry): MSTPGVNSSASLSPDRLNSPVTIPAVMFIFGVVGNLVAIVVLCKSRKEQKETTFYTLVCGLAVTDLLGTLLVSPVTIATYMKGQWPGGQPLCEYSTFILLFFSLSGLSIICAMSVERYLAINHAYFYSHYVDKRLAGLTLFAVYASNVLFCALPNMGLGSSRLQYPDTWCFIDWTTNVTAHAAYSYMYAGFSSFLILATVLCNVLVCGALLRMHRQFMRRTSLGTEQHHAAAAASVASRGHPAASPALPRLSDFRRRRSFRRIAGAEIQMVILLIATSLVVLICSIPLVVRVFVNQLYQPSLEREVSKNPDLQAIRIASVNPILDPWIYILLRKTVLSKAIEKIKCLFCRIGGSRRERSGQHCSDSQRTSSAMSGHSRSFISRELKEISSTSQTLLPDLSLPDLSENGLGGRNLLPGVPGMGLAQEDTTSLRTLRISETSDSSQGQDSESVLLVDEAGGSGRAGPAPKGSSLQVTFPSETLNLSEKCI
Outline: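 Functional EP4 assay in the same HEK 293(EBNA) clonal line overexpressing human EP4; inhibition of PGE2-induced cAMP accumulation, run in presence of 10% human serum to gauge serum protein binding; IC50 values are means of at least three experiments.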

[14] = molecular target: Prostaglandin F2-alpha receptor (Homo sapiens, UniProt P43088); test: Displacement of [3H]PGF2alpha from human FP receptor expressed in HEK293-EBNA cells by scintillation counting; format: cell-based; outline: as §2
Sequence of Prostaglandin F2-alpha receptor (P43088 whole entry): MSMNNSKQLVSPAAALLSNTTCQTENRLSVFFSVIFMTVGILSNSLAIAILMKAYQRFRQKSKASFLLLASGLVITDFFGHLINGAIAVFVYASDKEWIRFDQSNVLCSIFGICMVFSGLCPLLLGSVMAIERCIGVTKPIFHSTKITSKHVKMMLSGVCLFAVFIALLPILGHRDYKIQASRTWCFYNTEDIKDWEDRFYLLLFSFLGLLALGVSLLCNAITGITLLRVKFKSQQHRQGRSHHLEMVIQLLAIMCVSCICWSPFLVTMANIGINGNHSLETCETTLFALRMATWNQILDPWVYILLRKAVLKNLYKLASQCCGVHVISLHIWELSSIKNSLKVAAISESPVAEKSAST

[15] = molecular target: T4, Prostaglandin E2 receptor EP4 subtype; test: Displacement of [3H]PGE2 from human EP4 receptor expressed in HEK293-EBNA cells by scintillation counting; format: cell-based; outline: as §2
[16] = molecular target: T5, Prostaglandin E2 receptor EP3 subtype (Homo sapiens, UniProt P43115); test: Displacement of [3H]PGE2 from human EP3 receptor expressed in HEK293-EBNA cells by scintillation counting; format: cell-based; outline: as §2
T5 sequence (P43115 whole entry): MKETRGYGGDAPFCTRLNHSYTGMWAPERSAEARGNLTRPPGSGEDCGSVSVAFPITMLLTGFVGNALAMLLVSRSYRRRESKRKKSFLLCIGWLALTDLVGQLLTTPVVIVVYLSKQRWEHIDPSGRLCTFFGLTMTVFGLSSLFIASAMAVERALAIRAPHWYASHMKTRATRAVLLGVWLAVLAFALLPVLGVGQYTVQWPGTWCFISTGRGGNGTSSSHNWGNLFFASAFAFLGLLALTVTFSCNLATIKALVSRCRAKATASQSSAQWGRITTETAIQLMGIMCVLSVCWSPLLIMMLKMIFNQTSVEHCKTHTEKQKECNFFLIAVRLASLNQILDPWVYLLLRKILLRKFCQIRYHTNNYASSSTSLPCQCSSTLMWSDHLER

[17] = Cmax in C57BL/6 mouse at 20 mg/kg, po; format: ADME, organism-based; design: dose 20 mg/kg, route oral; conditions: in vivo; outline: as §1

Vd [1]: 7.6 L/kg | clearance [2]: 9.2 mL/min/kg | Ki [3]: > 29 µM | Ki [4]: > 6.8 µM | Ki [6]: > 5.6 µM | bioavailability [7]: 18% | Cmax [8]: 4.5 µM | Vd [10]: 2.6 L/kg | bioavailability [11]: 21% | Vd [12]: 0.91 L/kg | IC50 [13]: 2.9 nM | Ki [14]: > 24 µM | Ki [15]: 0.56 nM | Ki [16]: > 7.9 µM | Cmax [17]: 1400 nM
SMILES: Cc1sc(C)c(C(=O)NC2(c3ccc(C(=O)O)cc3)CC2)c1Cc1ccc(C(F)(F)F)cc1
Activity [5]: Dose-dependent effect | ED50 [5]: 0.02 mg/kg | Activity [9]: Active
